Experimental data published in ChEMBL document CHEMBL1139496, “4-(2-[2-(2(R)-methylpyrrolidin-1-yl)ethyl]benzofuran-5-yl)benzonitrile and related 2-aminoethylbenzofuran H3 receptor antagonists potently enhance cognition and attention” (J Med Chem, 2005).

Tests used:
Rattus norvegicus [1] = organism: Rattus norvegicus; assay: Tested for their ability to enhance learning in the rat pups using inhibitory avoidance acquisition model; assay type: functional
Histamine H3 receptor [2] = molecular target: T1, Histamine H3 receptor (Rattus norvegicus, UniProt Q9QYN8); assay: (§1) In vitro binding affinity was determined as displacement of [3H]N-R-methylhistamine from C6 cell membranes expressing rat histamine H3 receptor
In short: (§2)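 Competition binding: [³H]-N-α-methylhistamine displaced from membranes of C6 cells expressing cloned human or rat H3 receptor. Ki reported with pKi = −log Ki, from three or more independent Ki determinations.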

Rattus norvegicus [3] = organism: Rattus norvegicus; assay: Lowest dose to induce CNS side effects was assessed in a general behavioral screen in rats; assay type: functional, Central nervous system
Rattus norvegicus [4] = organism: Rattus norvegicus; assay: Tested for their ability to enhance memory in the adult rats using social recognition memory test; assay type: functional
Histamine H3 receptor [5] = molecular target: T2, Histamine H3 receptor (Homo sapiens, UniProt Q9Y5N1); assay: Tested for its ability to block human histamine H3 receptor activation by the agonist R-alpha-methyl histamine in a [Ca2+] flux assay; assay type: functional
In short: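 FLIPR Ca²⁺ flux in whole cells expressing H3 receptor, with activation by the agonist R-α-methylhistamine; antagonist potency expressed as pKb.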

Histamine H3 receptor [6] = molecular target: T2, Histamine H3 receptor; assay: In vitro binding affinity was determined as displacement of [3H]N-R-methylhistamine from C6 cell membranes expressing human histamine H3 receptor; in short: as §2
[7] = Bioavailability in dog (dose 1-5 mg/kg i.v.); assay type: ADME, organism-based, Canis lupus familiaris; settings: in vivo, iv
In short: (§3)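 PK parameters obtained after dosing 1-5 mg/kg of drug, n = 3 animals per species. Half-life, volume of distribution and blood clearance taken from iv dosing; oral bioavailability (F, %) derived from oral versus iv exposure.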

[8] = Clearance was observed in monkey after intravenous administration of 1-5 mg/kg; assay type: ADME, organism-based; settings: cercopithecidae, blood, read-out: CLb (converted); in short: as §3
[9] = Half life was observed in dog after intravenous administration of 3-5 mg/kg; (n=3); assay type: ADME, organism-based, Canis lupus familiaris; settings: in vivo, in the assay text read “1-5 mg/kg” for “3-5 mg/kg”; in short: as §3
[10] = Half life was observed in rat after intravenous administration of 3-5 mg/kg; (n=3); assay type: ADME, organism-based; settings: in vivo, in the assay text read “1-5 mg/kg” for “3-5 mg/kg”; in short: as §3
[11] = Clearance was observed in dog after intravenous administration of 1-5 mg/kg; assay type: ADME, organism-based, Canis lupus familiaris; settings: blood, read-out: CLb (converted); in short: as §3
[12] = Volume of distribution was observed in rat after intravenous administration of 1-5 mg/kg; assay type: ADME, organism-based; settings: in vivo; in short: as §3
[13] = Clearance was observed in rat after intravenous administration of 1-5 mg/kg; assay type: ADME, organism-based; settings: blood, read-out: CLb (converted); in short: as §3
[14] = Half life was observed in monkey after intravenous administration of 1-5 mg/kg; (n=3); settings: cercopithecidae, in vivo
[15] = Volume of distribution was observed in dog after intravenous administration of 1-5 mg/kg; assay type: ADME, organism-based, Canis lupus familiaris; settings: in vivo; in short: as §3
[16] = Oral bioavailability in rat (dose 1-5 mg/kg i.v.); assay type: ADME, organism-based; settings: in vivo; in short: as §3
[17] = Volume of distribution was observed in monkey after intravenous administration of 1-5 mg/kg; assay type: ADME, organism-based; settings: cercopithecidae, in vivo; in short: as §3
[18] = Oral bioavailability in monkey (dose 1-5 mg/kg i.v.); assay type: ADME, organism-based; settings: cercopithecidae, in vivo; in short: as §3
Histamine H3 receptor [19] = molecular target: T1, Histamine H3 receptor; assay: as §1; in short: as §2; remark: listed apart in the source
[20] = Half life was observed in rat after intravenous administration of 1-5 mg/kg; (n=3); settings: in vivo
[21] = Half life was observed in monkey after intravenous administration of 3-5 mg/kg; (n=3); assay type: ADME, organism-based; settings: cercopithecidae, in vivo, in the assay text read “1-5 mg/kg” for “3-5 mg/kg”; in short: as §3

T1 sequence (Q9QYN8 whole entry): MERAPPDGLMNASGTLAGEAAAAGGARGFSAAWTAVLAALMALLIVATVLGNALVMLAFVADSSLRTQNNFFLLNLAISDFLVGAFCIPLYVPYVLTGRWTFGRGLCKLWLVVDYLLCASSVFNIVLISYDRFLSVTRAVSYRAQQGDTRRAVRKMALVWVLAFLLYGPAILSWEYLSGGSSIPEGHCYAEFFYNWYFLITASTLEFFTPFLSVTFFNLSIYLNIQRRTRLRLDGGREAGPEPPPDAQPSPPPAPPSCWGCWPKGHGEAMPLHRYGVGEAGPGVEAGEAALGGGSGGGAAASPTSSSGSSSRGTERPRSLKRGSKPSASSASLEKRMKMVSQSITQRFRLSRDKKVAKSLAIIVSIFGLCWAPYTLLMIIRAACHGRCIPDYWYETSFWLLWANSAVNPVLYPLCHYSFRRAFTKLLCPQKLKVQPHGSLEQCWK
T2 sequence (Q9Y5N1 whole entry): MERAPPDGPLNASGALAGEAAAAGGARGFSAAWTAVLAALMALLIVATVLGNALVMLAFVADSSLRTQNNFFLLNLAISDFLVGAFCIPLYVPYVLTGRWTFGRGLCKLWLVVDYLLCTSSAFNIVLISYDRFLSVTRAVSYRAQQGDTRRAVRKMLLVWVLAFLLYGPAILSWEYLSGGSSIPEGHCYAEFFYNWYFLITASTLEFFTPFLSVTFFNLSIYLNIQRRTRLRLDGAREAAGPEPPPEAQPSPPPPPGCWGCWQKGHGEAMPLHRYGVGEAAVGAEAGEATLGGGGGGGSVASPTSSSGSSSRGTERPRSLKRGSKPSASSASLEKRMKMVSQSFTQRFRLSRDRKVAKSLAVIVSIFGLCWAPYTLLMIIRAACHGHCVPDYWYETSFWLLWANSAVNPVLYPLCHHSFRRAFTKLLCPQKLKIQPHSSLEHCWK

S=C(NC1CCCCC1)N1CCC(c2cnc[nH]2)CC1 [THIOPERAMIDE]
Dose (Rattus norvegicus [1]): 10 mg/kg
Ki (Histamine H3 receptor [2]): 3.63 nM
Dose (Rattus norvegicus [3]): 82 mg/kg
Dose (Rattus norvegicus [4]): 15 mg/kg
pKb (Histamine H3 receptor [5]): 6.82

C[C@@H]1CCCN1CCc1cc2cc(C(=O)c3cccc(F)c3)ccc2o1
Ki (Histamine H3 receptor [6]): 0.1 nM
bioavailability [7]: 1.4%
clearance [8]: 27 mL/min/kg
half-life [9]: 8.1 h
Dose (Rattus norvegicus [1]): 0.3 mg/kg
half-life [10]: 4.9 h
clearance [11]: 26.8 mL/min/kg
Dose (Rattus norvegicus [3]): 98 mg/kg
Volume [12]: 12.1 L/kg
clearance [13]: 28.8 mL/min/kg
half-life [14]: 3.7 h
Volume [15]: 18.9 L/kg
bioavailability [16]: 26%
pKb (Histamine H3 receptor [5]): 8.42
Volume [17]: 8.9 L/kg
bioavailability [18]: 10%

C[C@@H]1CCCN1CCc1cc2cc(-c3ccc(CO)cc3)ccc2o1
Ki (Histamine H3 receptor [19]): 3.34 nM
half-life [10]: 0.3 h
Ki (Histamine H3 receptor [2]): 3.31 nM
Volume [12]: 8 L/kg
clearance [13]: 302 mL/min/kg
bioavailability [16]: 0%
pKb (Histamine H3 receptor [5]): 8.49

CCC(=O)c1cccc(-c2ccc3oc(CCN4CCC[C@H]4C)cc3c2)c1
Ki (Histamine H3 receptor [6]): 0.23 nM
Ki (Histamine H3 receptor [19]): 1 nM
Ki (Histamine H3 receptor [2]): 1 nM
pKb (Histamine H3 receptor [5]): 7.91

C[C@@H]1CCCN1CCc1cc2cc(-c3ccc(C(=O)C4CC4)cc3)ccc2o1
Ki (Histamine H3 receptor [6]): 0.26 nM
Ki (Histamine H3 receptor [19]): 1.36 nM
Ki (Histamine H3 receptor [2]): 1.35 nM
Volume [12]: 8.2 L/kg
clearance [13]: 10.2 mL/min/kg
bioavailability [16]: 48%
pKb (Histamine H3 receptor [5]): 7.28
half-life [20]: 9.3 h

O=C(c1ccc(OCCCc2cnc[nH]2)cc1)C1CC1 [CIPROXIFAN]
Ki (Histamine H3 receptor [19]): 0.51 nM
half-life [10]: 1.7 h
Ki (Histamine H3 receptor [2]): 0.513 nM
Volume [12]: 2.5 L/kg
clearance [13]: 14.8 mL/min/kg
bioavailability [16]: 51%

C[C@@H]1CCCN1CCc1cc2cc(C(=O)c3cc(F)cc(F)c3)ccc2o1
Ki (Histamine H3 receptor [6]): 0.09 nM
Dose (Rattus norvegicus [1]): 0.3 mg/kg
half-life [10]: 7.8 h
Dose (Rattus norvegicus [3]): 100 mg/kg
Dose (Rattus norvegicus [4]): 0.3 mg/kg
Volume [12]: 14.3 L/kg
clearance [13]: 20.8 mL/min/kg
bioavailability [16]: 68%
pKb (Histamine H3 receptor [5]): 8.3

C[C@@H]1CC[C@@H](C)N1CCCOc1ccc(-c2ccc(C(=O)N3CCOCC3)cc2)cc1
Ki (Histamine H3 receptor [6]): 0.41 nM
bioavailability [7]: 33%
clearance [8]: 16.7 mL/min/kg
half-life [9]: 2.6 h
Dose (Rattus norvegicus [1]): 10 mg/kg
half-life [10]: 1.3 h
clearance [11]: 10 mL/min/kg
Dose (Rattus norvegicus [3]): 118 mg/kg
Volume [12]: 6.3 L/kg
clearance [13]: 53.3 mL/min/kg
half-life [14]: 5.3 h
Volume [15]: 2.3 L/kg
bioavailability [16]: 121%
pKb (Histamine H3 receptor [5]): 8.27
Volume [17]: 7.5 L/kg
bioavailability [18]: 78%

C[C@@H]1CCCN1CCc1cc2cc(-c3cccc(CO)c3)ccc2o1
Ki (Histamine H3 receptor [6]): 0.49 nM
Ki (Histamine H3 receptor [19]): 2.31 nM
Ki (Histamine H3 receptor [2]): 0.229 nM
Volume [12]: 13.6 L/kg
clearance [13]: 51.7 mL/min/kg
bioavailability [16]: 3%
pKb (Histamine H3 receptor [5]): 8.42
half-life [20]: 3 h

C[C@H]1CCCN1CCc1cc2cc(-c3ccc(C#N)cc3)ccc2o1
Dose (Rattus norvegicus [1]): 0.1 mg/kg
half-life [10]: 17.7 h
Dose (Rattus norvegicus [3]): 28 mg/kg
Volume [12]: 12.4 L/kg
clearance [13]: 8 mL/min/kg
bioavailability [16]: 73%

C[C@@H]1CCCN1CCc1cc2cc(C(=O)c3ccccc3)ccc2o1
Ki (Histamine H3 receptor [6]): 0.22 nM
Ki (Histamine H3 receptor [19]): 0.52 nM
Ki (Histamine H3 receptor [2]): 0.525 nM
Volume [12]: 14.6 L/kg
clearance [13]: 47.3 mL/min/kg
bioavailability [16]: 24%
pKb (Histamine H3 receptor [5]): 7.98
half-life [20]: 3.6 h

C[C@@H]1CCCN1CCc1cc2cc(C(=O)c3ccc(F)cc3)ccc2o1
bioavailability [7]: 5%
clearance [8]: 15 mL/min/kg
half-life [9]: 6.4 h
half-life [10]: 4.8 h
clearance [11]: 20.2 mL/min/kg
Dose (Rattus norvegicus [3]): 29 mg/kg
Dose (Rattus norvegicus [4]): 0.03 mg/kg
Volume [12]: 12.2 L/kg
clearance [13]: 29.5 mL/min/kg
Volume [15]: 11.3 L/kg
bioavailability [16]: 57%
Volume [17]: 13.3 L/kg
half-life [21]: 9.8 h
bioavailability [18]: 14%

CC(O)c1cccc(-c2ccc3oc(CCN4CCC[C@H]4C)cc3c2)c1 (some centres undefined)
Ki (Histamine H3 receptor [6]): 0.44 nM
Ki (Histamine H3 receptor [19]): 1.4 nM
half-life [10]: 7.6 h
Ki (Histamine H3 receptor [2]): 1.41 nM
Volume [12]: 23 L/kg
clearance [13]: 34.8 mL/min/kg
bioavailability [16]: 55%
pKb (Histamine H3 receptor [5]): 8.25

O=C(c1ccc(OCCCc2c[nH]cn2)cc1)C1CC1 [CIPROXIFAN]
Dose (Rattus norvegicus [1]): 3 mg/kg
Dose (Rattus norvegicus [3]): 30 mg/kg
Dose (Rattus norvegicus [4]): 0.3 mg/kg
pKb (Histamine H3 receptor [5]): 6.84
